Data as given in ChEMBL document CHEMBL1124309, “Toward the synthesis of isozyme-specific enzyme inhibitors. Potent inhibitors of rat methionine adenosyltransferases. Effect of one-atom elongation of the ribose-P alpha bridge in two covalent adducts of L-methionine and beta,gamma-imido-ATP” (J Med Chem, 1988).

Columns and labels:
[1] = target: T1, S-adenosylmethionine synthetase (MAT 1 and MAT 2) (Rattus norvegicus, UniProt P13444+P18298); assay: Inhibition constant of Met varied compound was measured on M-2 variant methionine adenosyltransferase in rat kidney
Method in brief: (§1)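 L-[methyl-14C]methionine varied at six to eight levels, (0.5-4.0)×KM, with MgATP fixed at 2 mM for both M-2 and M-T; two inhibitor levels plus control. Incubations run in duplicate for 10 min at 37 °C, pH 8.2 Tris buffer with KCl, MgCl2 and DTT. Product on phosphocellulose discs counted by scintillation; no-ATP blanks. Ki from replots of double-reciprocal slopes/intercepts.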

[2] = target: T1, S-adenosylmethionine synthetase (MAT 1 and MAT 2); assay: Inhibition constant of Met varied compound was measured on MT variant methionine adenosyltransferase in rat ascitic hepatoma cells; type: cell-based; method in brief: as §1
[3] = target: T1, S-adenosylmethionine synthetase (MAT 1 and MAT 2); assay: Inhibition constant of ATP varied compound was measured on MT variant methionine adenosyltransferase in rat ascitic hepatoma cells; type: cell-based
Method in brief: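 M-T variant; MgATP varied at six to eight levels, (0.5-4.0)×KM, with L-[methyl-14C]methionine fixed at 120 μM; two inhibitor levels plus uninhibited control. Duplicate 10-min incubations at 37 °C in pH 8.2 Tris/KCl/MgCl2/DTT. Stopped with HClO4-methionine; labelled product bound to phosphocellulose discs, scintillation counted; no-ATP blanks. Ki by replotting double-reciprocal slopes/intercepts.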

[4] = target: T1, S-adenosylmethionine synthetase (MAT 1 and MAT 2); assay: Inhibition constant of ATP varied compound was measured on M-2 variate methionine adenosyltransferase in rat kidney
Method in brief: (§2)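 Rat M-2 enzyme; MgATP varied at six to eight levels, (0.5-4.0)×KM, with L-[methyl-14C]methionine fixed at 60 μM; two inhibitor levels plus no-inhibitor control. 10 min, 37 °C, pH 8.2 Tris/KCl/MgCl2/DTT buffer, duplicates. Acid-stopped; product on phosphocellulose discs counted by scintillation; no-ATP blanks. Ki from slope/intercept replots of double-reciprocal plots.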

[5] = target: T1, S-adenosylmethionine synthetase (MAT 1 and MAT 2); assay: Inhibition constant of Met varied compound was measured on M-2 variant Methionine adenosyltransferase in rat kidney; method in brief: as §1
[6] = target: T1, S-adenosylmethionine synthetase (MAT 1 and MAT 2); assay: Inhibition constant of ATP varied compound was measured on M-2 variate Methionine adenosyltransferase in rat kidney; method in brief: as §2

Compound | Ki [1] | Ki [2] | Ki [3] | Ki [4] | Ki [5] | Ki [6]
Nc1ncnc2c1ncn2[C@@H]1O[C@H](C(CCOP(=O)(O)OP(=O)(O)NP(=O)(O)O)SCCC(N)C(=O)O)[C@@H](O)[C@H]1O (stereo partly specified) | 2100 nM | 1500 nM | 810 nM | 440 nM |  | 
Nc1ncnc2c1ncn2[C@@H]1O[C@H]([C@@H](CNP(=O)(O)OP(=O)(O)OP(=O)(O)O)SCCC(N)C(=O)O)[C@@H](O)[C@H]1O (stereo partly specified) | 3000 nM | 2300 nM | 270 nM | 360 nM |  | 
Nc1ncnc2c1ncn2[C@@H]1O[C@H](CC(CSCC[C@H](N)C(=O)O)OP(=O)(O)OP(=O)(O)NP(=O)(O)O)[C@@H](O)[C@H]1O (stereo partly specified) | 2200 nM | 2700 nM | 630 nM | 390 nM |  | 
Nc1ncnc2c1ncn2[C@@H]1O[C@H]([C@H](CSCCC(N)C(=O)O)OP(=O)(O)OP(=O)(O)NP(=O)(O)O)[C@@H](O)[C@H]1O (stereo partly specified) |  | 670 nM | 210 nM |  | 650 nM | 130 nM
